Measured values from different studies.
Protocols differ between the studies behind these lines. Converted amounts (≈) assume the structure as drawn.

| Compound | organism | assay | test system | conditions | endpoint | result |
| --- | --- | --- | --- | --- | --- | --- |
| C/C(=N\N=C(/C)c1c(O)c2ccccc2oc1=O)c1c(O)c2ccccc2oc1=O | Penicillium verrucosum | microbial growth, broth dilution | – | 48 h | MIC | 62.5 µg/mL |
| OC(Cn1cncn1)(Cn1cncn1)c1ccc(F)cc1F | Candida albicans | microbial growth, broth dilution | 14936 | 48 h | MIC | 4 µM |
| CCOC(=O)c1cnc2c([N+](=O)[O-])cc(C(F)(F)F)cc2c1NC1CC1 | Trypanosoma brucei | parasite growth, resazurin | – | 72 h | EC50 | > 10000 nM |
| C/C(=N\C1CCCCC1/N=C(\C)c1c(O)c2ccccc2oc1=O)c1c(O)c2ccccc2oc1=O (stereo not drawn) | Penicillium verrucosum | microbial growth, broth dilution | – | 48 h | MIC | 62.5 µg/mL |
| CCS(=O)(=O)Oc1ccc(C=NNC(=O)CSc2nc3ccc(Cl)cc3c(=O)n2-c2ccccc2)cc1 | Candida albicans | microbial growth, well diffusion | – | 20 µg/mL | inhibition zone | 3 mm |
| O=c1[nH]c(CCl)nc2scc(-c3cccc(F)c3)c12 | Trypanosoma brucei | parasite growth, ATP luminescence | – | 48 h | EC50 | 1100 nM |
| c1cc(-c2ccc3ncnc(Nc4ncco4)c3c2)nc(N2C[C@H]3C[C@@H]2CO3)n1 | Trypanosoma brucei | parasite growth, SYBR Green | – | 48 h | GI50 | 4700 nM |
| O=c1[nH]c(CCl)nc2scc(-c3ccc(C(F)(F)F)cc3)c12 | Trypanosoma brucei | parasite growth, ATP luminescence | – | 48 h | EC50 | 2500 nM |
| C/C(=N\C(=S)/N=C(\C)c1c(O)c2ccccc2oc1=O)c1c(O)c2ccccc2oc1=O | Penicillium verrucosum | microbial growth, broth dilution | – | 48 h | MIC | 1.95 µg/mL |
| FC(F)(F)c1cc(Nc2ncnc3ccc(-c4cccc(N5CCOCC5)c4)cc23)ccc1Cl | Trypanosoma brucei | parasite growth, SYBR Green | – | 48 h | GI50 | 50 nM |
| Cc1c2c(nn1C)CSCc1cc(n(C)n1)CSc1cc(c3ccccc3c1)OCCCc1c(C(=O)O)n(C)c3c-2c(Cl)ccc13 | Enterococcus faecium | microbial growth, broth dilution | – | clinical isolate | MIC50 | 12.5 µM (≈ 8.4 µg/mL) |
| c1cc(-c2ccc3ncnc(Nc4ncco4)c3c2)nc(N2CCOCC2)c1 | Trypanosoma brucei | parasite growth, SYBR Green | GAMBIENSE | – | GI50 | 2400 nM |
| CCOC(=O)c1cnc2c([N+](=O)[O-])cc(C(F)(F)F)cc2c1NCCc1ccccc1 | Trypanosoma brucei | parasite growth, resazurin | – | 72 h | EC50 | > 10000 nM |
| O=[N+]([O-])c1ccc(Nc2ncnc3ccc(-c4cccc(N5CCOCC5)c4)cc23)cc1C(F)(F)F | Trypanosoma brucei | parasite growth, SYBR Green | – | 48 h | GI50 | 8.4 nM |
| C/C(=N\CCNCCNCC/N=C(\C)c1c(O)c2ccccc2oc1=O)c1c(O)c2ccccc2oc1=O | Penicillium verrucosum | microbial growth, broth dilution | – | 48 h | MIC | 31.2 µg/mL |
| CC(=O)N1CCN(c2ccc(OCC3COC(Cn4ccnc4)(c4ccc(Cl)cc4Cl)O3)cc2)CC1 (stereo not drawn) | Candida albicans | microbial growth, broth dilution | 56452 | 48 h | MIC | 2 µM |
| CC1(C)S[C@@H]2[C@H](NC(=O)[C@H](N)c3ccccc3)C(=O)N2[C@H]1C(=O)O | Enterococcus faecium | microbial growth | – | clinical isolate | MIC90 | > 128 µg/mL |
| CN1CCN(c2cccc(-c3ccc4ncnc(Nc5ccc(Cl)c(Cl)c5)c4c3)c2)CC1 | Trypanosoma brucei | parasite growth, SYBR Green | – | 48 h | GI50 | 290 nM |
| CC(=O)NC[C@H]1CN(c2ccc(N3CCOCC3)c(F)c2)C(=O)O1 | Enterococcus faecium | microbial growth | – | clinical isolate | MIC90 | 2 µg/mL (≈ 5.93 µM) |
| C/C(=N\CCNCC/N=C(\C)c1c(O)c2ccccc2oc1=O)c1c(O)c2ccccc2oc1=O | Penicillium verrucosum | microbial growth, broth dilution | – | 48 h | MIC | 125 µg/mL |
| C[C@@H]1[C@H](O)[C@@H](C)/C=C/C=C/C=C/C=C/C=C/C=C/C=C/[C@H](O[C@@H]2O[C@H](C)[C@@H](O)[C@H](N)[C@@H]2O)C[C@@H]2O[C@](O)(C[C@@H](O)C[C@@H](O)[C@H](O)CC[C@@H](O)C[C@@H](O)CC(=O)O[C@H]1C)C[C@H](O)[C@H]2C(=O)O | Candida albicans | microbial growth, broth dilution | CGMCC2 | 48 h | MIC | < 0.25 µM |
| Clc1cccc(Nc2ncnc3ccc(-c4cccc(N5CCOCC5)c4)cc23)c1 | Trypanosoma brucei | parasite growth, SYBR Green | – | 48 h | GI50 | 380 nM |
| COc1c(N2C[C@@H]3CCCN[C@@H]3C2)c(F)cc2c(=O)c(C(=O)O)cn(C3CC3)c12 | Enterococcus faecium | microbial growth | – | clinical isolate | MIC90 | 64 µg/mL (≈ 159 µM) |
| O=c1[nH]c(CCl)nc2scc(-c3ccccc3F)c12 | Trypanosoma brucei | parasite growth, ATP luminescence | – | 24 h | EC50 | 1000 nM |
| c1coc(Nc2ncnc3ccc(-c4cncc(N5CCOCC5)n4)cc23)n1 | Trypanosoma brucei | parasite growth, SYBR Green | – | 48 h | GI50 | 25000 nM |
| O=c1[nH]c(CCl)nc2scc(-c3ccc(F)cc3)c12 | Trypanosoma brucei | parasite growth, ATP luminescence | – | 48 h | EC50 | 1500 nM |
| c1cc(-c2ccc3ncnc(Nc4ncco4)c3c2)nc(N2CCOCC2)n1 | Trypanosoma brucei | parasite growth, SYBR Green | – | 48 h | GI50 | 230 nM |
